We go through 1 molecule from article PMC11596327 (Chemistry (Weinheim an der Bergstrasse, Germany), 2023).

One experiment deals with T1, C7 wt (Homo sapiens, UniProt P55210).
T1 sequence (P55210 24-198 limits assumed): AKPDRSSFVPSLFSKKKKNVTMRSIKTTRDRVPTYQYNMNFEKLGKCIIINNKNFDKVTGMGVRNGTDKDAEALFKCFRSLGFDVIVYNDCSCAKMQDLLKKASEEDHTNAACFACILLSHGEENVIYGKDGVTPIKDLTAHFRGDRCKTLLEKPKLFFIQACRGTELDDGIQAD
T1 sequence (P55210 207-303 limits assumed): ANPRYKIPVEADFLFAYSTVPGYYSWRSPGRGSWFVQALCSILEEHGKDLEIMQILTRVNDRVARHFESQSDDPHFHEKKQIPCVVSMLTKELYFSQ
Kind of experiment: Fluorometric stopped-flow pre-steady state kinetics assay. Particulars: with increasing concentrations of inhibitor. It counts as biochemical. In short, it runs like this: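 Fluorescence stopped-flow on wild-type caspase-7. Progress curves were recorded with test compound at 6 to 500 uM or with DMSO alone, and a covalent allosteric inhibitor served as the assay-development control. Each curve was fitted individually to a pre-steady-state burst equation plus linear steady-state rate to give burst amplitude and k_burst. SE comes from a 95% confidence interval.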

The target in another experiment is T2, Caspase-7 wt (Homo sapiens, UniProt P55210).
T2 sequence (P55210 24-198 limits assumed): T1 sequence (P55210 24-198 limits assumed)
T2 sequence (P55210 207-303 limits assumed): T1 sequence (P55210 207-303 limits assumed)
Kind of experiment: Fluorometric steady-state kinetics assay. It counts as biochemical. Particulars: C7 pre-saturated with DICA (DICA-C7). Summed up: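 Fluorometric steady-state kinetic assays on wild-type C7 and wild-type C3. Both IC50 and Ki were derived. Ki came from fitting a non-competitive inhibitor equation. Values are reported with confidence intervals at the 95% level.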

The next experiment concerns the target T3, C7 (Homo sapiens, UniProt P55210).
T3 sequence (P55210 24-198 limits assumed): T1 sequence (P55210 24-198 limits assumed)
T3 sequence (P55210 207-303 limits assumed): T1 sequence (P55210 207-303 limits assumed)
Kind of experiment: Differential scanning fluorimetry. Particulars: DICA-saturated C7 plus Ac-DEVD-CMK. It counts as binding. On the technique in general: Differential scanning fluorimetry follows unfolding on heating by fluorescence.

With `O=C(COc1ccc(Cl)cc1Cl)NCCS` [DICA, 2-(2,4-Dichlorophenoxy)-N-(2-mercaptoethyl)-acetamide, reference compound], on C7 wt, the burst amplitude result is “decrease” and the “burst phase rate constant (kburst)” value is “no change”. Also, on Caspase-7 wt, the “turnover of Ac-DEVD-AFC substrate” value is reported as “no turnover”. The “formation of physical enzyme-substrate-inhibitor (ESI) complex” value at C7 is “able to physically bind substrate and DICA simultaneously”.
